Shown are actives, neighbours in structure and some others; about 2.3% of the full set was active somewhere.
TRPC4 PAM: positive allosteric modulators of TRPC4, primary screen, cell-based, mouse TRPC4beta, HEK293 mu-opioid, Fluo-4 calcium. Short transient receptor potential channel 4 (Mus musculus), Q9QUQ5. DAMGO EC20, Fluo-4 Ca2+ flux; hits give high values. B-score at 10 µM. 310,000 compounds, 0.42% hits. AID 2227, 2009;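 active = B-score of calcium response area above 5 SD of library B-scores, with initial fluorescence ratio within 5 SD of library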;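 note: B-score of integrated fluorescence ratio over time as area under calcium response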
TRPC6 act: mouse TRPC6 channel activators, primary screen, cell-based, HEK293, membrane potential dye; Short transient receptor potential channel 6 (Mus musculus), Q61143; HEK293-TRPC6 membrane potential dye fluorescence; hits give high values; B-score at 10 µM; 310,000 compounds, 0.13% hits; AID 2550, 2010;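 active = B-score of the integrated fluorescence ratio above library mean plus 3 SD, and starting fluorescence ratio within library mean plus 5 SD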;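 note: higher score means more depolarization so channel activation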
TRPC4 agonist: activators of mouse TRPC4 channel, primary screen, Fluo4 calcium, HEK293 TRPC4beta/mu-opioid cells | Fluo4 calcium fluorescence; hits give high values | 310,000 compounds, 0.49% hits | B-score at 10 µM;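 active = B-score above 5 SD of library B-scores, and initial fluorescence ratio not above library mean plus 5 SD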;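 note: positive B-score marks a calcium rise read as TRPC4 activation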
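system = HEK293 cells stably co-expressing mouse TRPC4beta and mu-opioid receptor | schedule = Fluo4 dye loading 45 min at room temperature, 110 s recording | measure = B-scored integrated calcium fluorescence ratio | signal = Fluo4 calcium-sensitive dye fluorescence, kinetic, 1 Hz baseline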
TRPC4 inh: inhibitors of mouse TRPC4 channel, primary screen, Fluo4 calcium, HEK293 TRPC4beta/mu-opioid cells; Short transient receptor potential channel 4 (Mus musculus), Q9QUQ5; DAMGO-evoked Fluo4 calcium flux; hits give low values; B-score at 10 µM; 300,000 compounds, 0.39% hits;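 active = B-score over 3 SD under the library average, no early fluorescence shift, positive overall ratio signal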
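Assay system: TRPC4beta/mu-opioid receptor HEK293 cell line; compound dosing: single concentration per test compound; detection: Fluo4 Ca2+ flux fluorescence; evaluation: per-well B score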
TRPC6 inh: mouse TRPC6 channel inhibitors, primary screen, cell-based, HEK293, membrane potential dye | Short transient receptor potential channel 6 (Mus musculus), Q61143 | ACh-evoked depolarization; hits give low values | B-score at 10 µM | 310,000 compounds, 1.1% hits;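 active = B-score under library mean minus 3 SD, initial fluorescence not abnormally high, positive integrated signal ratio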;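 note: B-score derived from integrated fluorescence ratio over the kinetic read; more negative B-score means stronger inhibition of depolarization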
The depositor's hits bear a star; i = inactive.

SMILES | TRPC4 PAM | TRPC6 act | TRPC4 agonist | TRPC4 inh | TRPC6 inh
COCCCNC(=S)Nc1ccc2nc(N3CCOCC3)cc(C)c2c1 | i | i | i | i | i
CC1CC(C)CN(S(=O)(=O)c2ccc(C(=O)N(c3ccccn3)C3CCCCC3)cc2)C1 (stereo not given) | i | i | i | -6* | i
O=C(COC(=O)CCSc1ccc(Cl)cc1)NCc1ccco1 | i | i | i | i | i
c1ccc(-c2nn[nH]n2)nc1 | i | i | i | i | i
Cc1nn(CC(=O)Nc2ccc(Cl)c(S(=O)(=O)N(C)C)c2)c(C)c1[N+](=O)[O-] | i | i | i | i | i
C=CCNCc1cccn1-c1sc2c(c1C#N)CCCC2 | i | i | i | i | i
O=C(CN1C(=O)NC2(CCCc3ccccc32)C1=O)N1CCN(C(=O)c2ccco2)CC1 (stereo not given) | i | i | i | i | i
CC(C)Nc1ccc(Cl)cc1[N+](=O)[O-] | i | i | i | i | i
COC(=O)c1ccc(CN2CCCC(C(=O)Nc3ccc(-c4ccn[nH]4)cc3)C2)cc1 (stereo not given) | i | i | 50* | i | i
CCC(C)Sc1nnc(NC(=O)c2ccco2)s1 (stereo not given) | i | i | i | i | i
CCOc1ccc(-c2cc(NC(=O)c3c(F)cccc3F)c(C(=O)O)s2)cc1 | i | i | i | -5* | i
C/C(=N/Nc1ccnc2cc(Cl)ccc12)c1ccc(N)cc1 | i | i | 63* | i | i
O=C(COc1ccc(Cl)cc1)Nc1ccc(C(=O)O)cc1NC(=O)COc1ccc(Cl)cc1 | i | i | i | -6* | i
COc1ccc(Nc2cc(C)nc3ccc(OC)cc23)cc1 | i | i | i | -6* | i
Cc1cc(OCC(=O)NCCc2ccc(Cl)cc2)c2c(C)cc(=O)oc2c1 | i | i | i | i | i
Cc1cccc(OCCN2CCOCC2)c1C | i | i | i | i | i
Cc1cc(C(F)(F)F)nc(SCC(=O)Nc2c(C)n(C)n(-c3ccccc3)c2=O)n1 | i | i | i | i | i
CCN(C(=O)c1c(-c2ccccc2Cl)noc1C)C1CCCCC1 | i | i | i | -6* | i
COC(=O)C1=C(C)N(Cc2ccccc2)C(=O)N[C@H]1c1cccc(C(F)(F)F)c1 | 10* | i | i | i | i
CSCCC(NS(=O)(=O)c1ccc2c(c1)c(=O)n(C)c(=O)n2C)C(=O)NC1CCN(Cc2ccccc2)CC1 (stereo not given) | i | i | 90* | i | i
Fc1ccc(NC(=S)NCCc2ccccn2)cc1 | i | i | 213* | i | i
CC(C)c1ccc(NC(=O)C2C3C=CC4(O3)C2C(=O)N(CCCN2CCCCC2)C4C(=O)NC2CCCCC2)cc1 (stereo not given) | i | i | 66* | -6* | i
Cc1cc(C(=O)CN2C(=O)NC3(CCCc4sccc43)C2=O)c(C)n1-c1ccc(Cl)cc1 (stereo not given) | 10* | i | i | i | i
COCCn1c(SCC(=O)Nc2ccc(S(=O)(=O)N3CCOCC3)cc2)nc2ccccc21 | 31* | i | i | i | i
CCCc1cc(NCCCCO)n2c(nc3ccccc32)c1C#N | i | i | i | i | i
O=C(Nc1ccc(C2=NCCN2)cc1)c1ccc(Cl)c(C(=O)Nc2ccc(C3=NCCN3)cc2)c1 | i | 14.2* | i | i | i
Cn1cccc1C(NC(=O)c1ccccc1)C(Cl)(Cl)Cl (stereo not given) | i | i | i | i | i
